Assays:
[1] = biological target: 5-hydroxytryptamine receptor 1B (Homo sapiens, UniProt P28222); assay: Agonist activity to the human recombinant 5-hydroxytryptamine 1B receptor; format: functional
Summary of the method: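 CHO Pro 5 cells stably transfected with human recombinant 5-HT1Dβ receptors. Compound was added to the culture medium for 30 min at 37 °C. The reaction was stopped with cold ethanolic 5 mM EDTA (2:1 v/v), and extracted cAMP was quantified by enzyme immunoassay, with serotonin as the reference agonist.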

[2] = biological target: T1, 5-hydroxytryptamine receptor 1D (Homo sapiens, UniProt P28221); assay: Compound was tested for its binding affinity against human recombinant 5-hydroxytryptamine 1D receptor alpha for comparison purpose.
T1 sequence (P28221 whole entry): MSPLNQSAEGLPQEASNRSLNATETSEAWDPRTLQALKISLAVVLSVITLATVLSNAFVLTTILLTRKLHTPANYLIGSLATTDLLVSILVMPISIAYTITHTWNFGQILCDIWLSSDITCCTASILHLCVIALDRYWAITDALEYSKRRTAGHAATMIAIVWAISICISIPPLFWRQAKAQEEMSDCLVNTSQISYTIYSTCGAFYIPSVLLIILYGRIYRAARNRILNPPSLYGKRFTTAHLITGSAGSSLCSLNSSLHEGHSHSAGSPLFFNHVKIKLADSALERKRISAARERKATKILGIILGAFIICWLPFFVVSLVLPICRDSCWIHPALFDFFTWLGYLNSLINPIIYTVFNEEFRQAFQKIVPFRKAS

[3] = biological target: T1, 5-hydroxytryptamine receptor 1D; assay: Compound was tested for its agonist activity against human 5-hydroxytryptamine 1D receptor alpha for comparison purpose.; format: functional
[4] = biological target: T1, 5-hydroxytryptamine receptor 1D; assay: Compound was tested for its agonist activity against human recombinant 5-hydroxytryptamine 1D receptor alpha for comparison purpose.; format: functional

5-hydroxytryptamine receptor 1B, sequence (P28222 whole entry): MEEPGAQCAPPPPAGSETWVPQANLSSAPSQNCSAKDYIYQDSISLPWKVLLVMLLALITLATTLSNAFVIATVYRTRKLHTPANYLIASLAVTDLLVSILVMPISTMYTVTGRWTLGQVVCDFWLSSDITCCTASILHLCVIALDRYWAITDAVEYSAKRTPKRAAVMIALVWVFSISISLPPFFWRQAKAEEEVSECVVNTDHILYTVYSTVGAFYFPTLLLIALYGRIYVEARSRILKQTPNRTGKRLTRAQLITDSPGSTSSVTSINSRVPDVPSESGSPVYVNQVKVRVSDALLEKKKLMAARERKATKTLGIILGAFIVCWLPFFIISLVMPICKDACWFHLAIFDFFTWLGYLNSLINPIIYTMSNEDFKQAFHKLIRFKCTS

Compound `NCCOc1cccc2ccccc12` has a Ki [1] of 100 nM.
In the case of `CN(CCOc1cccc2ccccc12)Cc1ccccc1`, the Ki [2] is reported as 590 nM and the Ki [1] is reported as 260 nM.
`CN(C)CCCOc1ccccc1` was tested, and the Ki [1] was > 10000 nM.
For `CC(C)NCCCOc1cccc2ccccc12`, the Ki [1] was 7660 nM.
`CNCCOc1cccc2ccccc12` showed a Ki [3] of 34 nM and a Ki [1] of 26 nM.
`CCCCN(CC)CCOc1cccc2ccccc12` gave a Ki [2] of 112 nM and a Ki [1] of 1230 nM.
In the case of `CC(C)NCC(O)COc1cccc2[nH]ccc12` (racemic) [PINDOLOL], the Ki [1] is reported as > 10000 nM.
In the case of `OCCNCCOc1cccc2ccccc12`, the Ki [4] is reported as 68 nM and the Ki [1] is reported as 107 nM.
`CCCCN(CCCC)CCOc1cccc2ccccc12` gave a Ki [1] of 2680 nM.
Work on `CNCCOc1cccc(C)c1C` yielded a Ki [1] of 316 nM.
Work on `CCNCCOc1cccc2ccccc12` yielded a Ki [1] of 66 nM.
For `CC(C)NCCOc1cccc2ccccc12`, the Ki [1] was 120 nM.
For `CCCN(C)CCOc1cccc2ccccc12`, the Ki [2] was 103 nM and the Ki [1] was 750 nM.
`NCCCOc1cccc2ccccc12` gave a Ki [1] of 290 nM.
`CCCN(C)CCOc1ccccc1C1CCCC1` showed a Ki [2] of 82 nM and a Ki [1] of 425 nM.
Work on `CNCCOc1ccccc1` yielded a Ki [2] of 1800 nM and a Ki [1] of 5960 nM.
For `CN(C)CCCOc1cccc2ccccc12`, the Ki [1] was 255 nM.
For `CC(C)NCCCOc1cccc2[nH]ccc12`, the Ki [1] was > 10000 nM.
In the case of `CC(C)NCC(O)COc1cccc2[nH]ccc12` (single isomer, unassigned; (-)) [PINDOLOL], the Ki [1] is reported as 2600 nM.
In the case of `CN(C)CCOc1cccc2ccccc12`, the Ki [1] is reported as 94 nM.
`CC(C)NCCOc1cccc2[nH]ccc12` showed a Ki [1] of 1120 nM.
With `CCCN(C)CCCOc1ccccc1C1CCCC1` the Ki [2] was 143 nM and the Ki [1] was 1200 nM.
With `CCCNCCOc1cccc2ccccc12` the Ki [1] was 200 nM.
`CNCCCOc1ccccc1` was tested, and the Ki [1] was 3450 nM.
Work on `CN(C)CCCCOc1cccc2ccccc12` yielded a Ki [1] of 470 nM.
`CN(C)CCCNc1ccccc1` was tested, and the Ki [1] was > 10000 nM.
